Experimental data reported in ChEMBL document CHEMBL4765319, “Identification of a new series of flavopiridol-like structures as kinase inhibitors with high cytotoxic potency” (Eur J Med Chem, 2020).

Legend:
SK-OV-3 = assay: Antiproliferative activity against human SKOV3 cells assessed as reduction in cell viability incubated for 72 hrs by CellTiter-Blue fluorescence assay; conditions: SK-OV-3, 72 h
[1] = molecular target: T1, Cyclin-dependent kinase 5/CDK5 activator 1 (Homo sapiens) (UniProt Q00535+Q15078); assay: Inhibition of human CDK5/p25 assessed as residual activity at 1 uM in presence of ATP by ADP-glo luminescent assay relative to control; format: protein-complex assay
In short: (§1)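 Human kinases assayed by ADP-Glo luminescence with 10 μM ATP, compound at 10 or 1 μM. Activity is expressed as % of maximal activity relative to a DMSO control, mean n = 2.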

MIA PaCa-2 = assay: Antiproliferative activity against human MIA PaCa-2 cells assessed as reduction in cell viability incubated for 72 hrs by CellTiter-Blue fluorescence assay; conditions: MIA PaCa-2, 72 h
PC-3 = assay: Antiproliferative activity against human PC-3 cells assessed as reduction in cell viability incubated for 72 hrs by CellTiter-Blue fluorescence assay; conditions: PC-3, 72 h
HCT-116 = assay: Antiproliferative activity against human HCT-116 cells assessed as reduction in cell viability incubated for 72 hrs by CellTiter-Blue fluorescence assay; conditions: HCT-116, 72 h
Leishmania major [2] = assay: Inhibition of Leishmania major CK1 assessed as residual activity at 10 uM in presence of ATP by ADP-glo luminescent assay relative to control
Plasmodium falciparum [3] = assay: Inhibition of Plasmodium falciparum GSK3 assessed as residual activity at 1 uM in presence of ATP by ADP-glo luminescent assay relative to control
In short: (§2)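 Recombinant P. falciparum GSK3, bacterially expressed, in buffer A (10 mM MgCl2, 1 mM EGTA, 1 mM DTT, 25 mM Tris-HCl pH 7.5, 50 μg/ml heparin). Substrate 0.010 μg/μl GS-1 peptide, 10 μM ATP, ADP-Glo luminescence. Compound at 10 or 1 μM; % residual activity vs DMSO control, mean n = 2.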

Leishmania major [4] = assay: Inhibition of Leishmania major CK1 assessed as residual activity at 1 uM in presence of ATP by ADP-glo luminescent assay relative to control
[5] = molecular target: T2, CDK2/Cyclin A2 (Homo sapiens) (UniProt P24941+P20248); assay: Inhibition of human CDK2/cyclin A assessed as residual activity at 10 uM in presence of ATP by ADP-glo luminescent assay relative to control; format: protein-complex assay
In short: as §1

[6] = molecular target: Cyclin-dependent kinase 5/CDK5 activator 1 (Homo sapiens, UniProt Q00535); assay: Inhibition of human CDK5/p25 in presence of ATP by ADP-glo luminescent assay; format: protein-complex assay
In short: (§3)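 Human kinases tested over roughly 0.0003–10 μM by ADP-Glo luminescence with 10 μM ATP, in duplicate. IC50 is taken from dose-response curves.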

[7] = molecular target: T1, Cyclin-dependent kinase 5/CDK5 activator 1 (Homo sapiens); assay: Inhibition of human CDK5/p25 assessed as residual activity at 10 uM in presence of ATP by ADP-glo luminescent assay relative to control; format: protein-complex assay
In short: as §1

[8] = molecular target: T3, CDK9/cyclin T1 (Homo sapiens) (UniProt O60563+P50750); assay: Inhibition of human CDK9/cyclin T assessed as residual activity at 10 uM in presence of ATP by ADP-glo luminescent assay relative to control; format: protein-complex assay
In short: as §1

CDK9/cyclin T1 = CDK9/cyclin T1 (Homo sapiens, UniProt P50750); assay: Inhibition of human CDK9/cyclin T in presence of ATP by ADP-glo luminescent assay; format: protein-complex assay
In short: as §3

[9] = molecular target: T4, Glycogen synthase kinase-3 beta (Homo sapiens, UniProt P49841); assay: Inhibition of human GSK3beta assessed as residual activity at 10 uM in presence of ATP by ADP-glo luminescent assay relative to control
In short: as §1
Target sequence in this assay (P49841 whole entry, looked up): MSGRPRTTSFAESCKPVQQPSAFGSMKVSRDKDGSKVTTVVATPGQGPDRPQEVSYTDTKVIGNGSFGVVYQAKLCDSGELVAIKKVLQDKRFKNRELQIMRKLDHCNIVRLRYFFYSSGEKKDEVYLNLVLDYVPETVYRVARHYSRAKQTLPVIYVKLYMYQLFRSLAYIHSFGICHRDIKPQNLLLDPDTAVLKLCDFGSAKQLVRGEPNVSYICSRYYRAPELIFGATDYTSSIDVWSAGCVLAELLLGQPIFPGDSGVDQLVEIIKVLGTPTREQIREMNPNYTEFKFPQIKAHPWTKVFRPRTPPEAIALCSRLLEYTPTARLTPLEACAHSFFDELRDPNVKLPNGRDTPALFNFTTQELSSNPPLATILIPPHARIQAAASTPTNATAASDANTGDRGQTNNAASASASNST

Sus scrofa [10] = species on record: Sus scrofa; assay: Inhibition of porcine CK1delta/epsilon assessed as residual activity at 10 uM in presence of ATP by ADP-glo luminescent assay relative to control
Sus scrofa [11] = species on record: Sus scrofa; assay: Inhibition of porcine GSK3alpha/beta assessed as residual activity at 10 uM in presence of ATP by ADP-glo luminescent assay relative to control
In short: (§4)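 Porcine brain GSK3α/β, native and affinity-purified. Assayed by ADP-Glo luminescence with 10 μM ATP and 0.010 μg/μl GS-1 peptide substrate. Buffer A: 10 mM MgCl2, 1 mM EGTA, 1 mM DTT, 25 mM Tris-HCl pH 7.5, 50 μg/ml heparin. Compound tested at 10 or 1 μM. Result is % of maximal activity versus DMSO control, mean of n = 2.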

Sus scrofa [12] = species on record: Sus scrofa; assay: Inhibition of porcine CK1delta/epsilon assessed as residual activity at 1 uM in presence of ATP by ADP-glo luminescent assay relative to control
NCI-N87 = assay: Antiproliferative activity against human NCI-N87 cells assessed as reduction in cell viability incubated for 72 hrs by CellTiter-Blue fluorescence assay; conditions: NCI-N87, 72 h
[13] = molecular target: T3, CDK9/cyclin T1 (Homo sapiens); assay: Inhibition of human CDK9/cyclin T assessed as residual activity at 1 uM in presence of ATP by ADP-glo luminescent assay relative to control; format: protein-complex assay
In short: as §1

[14] = molecular target: T4, Glycogen synthase kinase-3 beta; assay: Inhibition of human GSK3beta assessed as residual activity at 1 uM in presence of ATP by ADP-glo luminescent assay relative to control
In short: as §1
Target sequence in this assay (P49841 whole entry, looked up): as above

Sus scrofa [15] = species on record: Sus scrofa; assay: Inhibition of porcine GSK3alpha/beta assessed as residual activity at 1 uM in presence of ATP by ADP-glo luminescent assay relative to control
In short: as §4

K562 = assay: Antiproliferative activity against human K562 cells assessed as reduction in cell viability incubated for 72 hrs by CellTiter-Blue resazurin fluorescence assay; conditions: K562, 72 h
CDK2/Cyclin A2 = CDK2/Cyclin A2 (Homo sapiens, UniProt P24941); assay: Inhibition of human CDK2/cyclin A in presence of ATP by ADP-glo luminescent assay; format: protein-complex assay
In short: as §3

[16] = molecular target: T2, CDK2/Cyclin A2 (Homo sapiens); assay: Inhibition of human CDK2/cyclin A assessed as residual activity at 1 uM in presence of ATP by ADP-glo luminescent assay relative to control; format: protein-complex assay
In short: as §1

SK-BR-3 = assay: Antiproliferative activity against human SK-BR-3 cells assessed as reduction in cell viability incubated for 72 hrs by CellTiter-Blue fluorescence assay; conditions: SK-BR-3, 72 h
[17] = molecular target: T4, Glycogen synthase kinase-3 beta; assay: Inhibition of human GSK3beta in presence of ATP by ADP-glo luminescent assay
In short: as §3
Target sequence in this assay (P49841 whole entry): as the sequence (P49841 whole entry, looked up) above

Plasmodium falciparum [18] = assay: Inhibition of Plasmodium falciparum GSK3 assessed as residual activity at 10 uM in presence of ATP by ADP-glo luminescent assay relative to control
In short: as §2

T1 sequence (Q00535 whole entry): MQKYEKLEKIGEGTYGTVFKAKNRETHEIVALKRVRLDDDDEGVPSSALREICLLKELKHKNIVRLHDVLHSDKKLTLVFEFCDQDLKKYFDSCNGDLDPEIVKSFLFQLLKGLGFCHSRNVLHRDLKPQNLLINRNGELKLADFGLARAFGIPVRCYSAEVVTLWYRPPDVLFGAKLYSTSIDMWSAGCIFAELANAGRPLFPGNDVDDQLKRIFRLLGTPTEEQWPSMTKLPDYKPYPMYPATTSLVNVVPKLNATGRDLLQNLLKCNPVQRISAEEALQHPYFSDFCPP
T1 sequence (Q15078 99-307 partner limits assumed): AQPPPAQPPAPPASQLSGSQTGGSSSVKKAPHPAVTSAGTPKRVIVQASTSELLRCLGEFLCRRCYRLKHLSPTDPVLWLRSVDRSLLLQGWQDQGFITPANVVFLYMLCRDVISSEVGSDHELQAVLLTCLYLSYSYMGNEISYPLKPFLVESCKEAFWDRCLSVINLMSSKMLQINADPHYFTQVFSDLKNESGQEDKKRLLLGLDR
Chain of CDK9/cyclin T1 (O60563 whole entry): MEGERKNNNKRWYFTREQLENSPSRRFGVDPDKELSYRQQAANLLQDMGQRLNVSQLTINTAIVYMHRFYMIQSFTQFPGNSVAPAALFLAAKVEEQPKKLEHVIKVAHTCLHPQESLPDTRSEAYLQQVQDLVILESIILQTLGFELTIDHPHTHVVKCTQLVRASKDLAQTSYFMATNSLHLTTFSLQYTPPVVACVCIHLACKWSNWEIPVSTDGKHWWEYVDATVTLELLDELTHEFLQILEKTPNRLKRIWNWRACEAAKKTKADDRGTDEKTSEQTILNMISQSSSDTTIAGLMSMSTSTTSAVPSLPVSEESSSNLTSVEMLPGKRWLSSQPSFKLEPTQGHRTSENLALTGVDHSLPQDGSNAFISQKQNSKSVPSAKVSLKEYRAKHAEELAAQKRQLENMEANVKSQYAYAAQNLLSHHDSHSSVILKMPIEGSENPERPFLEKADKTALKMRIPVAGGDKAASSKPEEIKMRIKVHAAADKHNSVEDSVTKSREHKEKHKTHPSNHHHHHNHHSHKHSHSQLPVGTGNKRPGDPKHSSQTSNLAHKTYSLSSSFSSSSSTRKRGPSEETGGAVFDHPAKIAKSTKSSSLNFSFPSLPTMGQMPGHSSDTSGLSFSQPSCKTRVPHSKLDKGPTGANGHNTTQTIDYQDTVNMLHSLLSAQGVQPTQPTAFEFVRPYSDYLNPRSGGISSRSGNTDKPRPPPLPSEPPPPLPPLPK
Chain of CDK9/cyclin T1 (P50750 whole entry): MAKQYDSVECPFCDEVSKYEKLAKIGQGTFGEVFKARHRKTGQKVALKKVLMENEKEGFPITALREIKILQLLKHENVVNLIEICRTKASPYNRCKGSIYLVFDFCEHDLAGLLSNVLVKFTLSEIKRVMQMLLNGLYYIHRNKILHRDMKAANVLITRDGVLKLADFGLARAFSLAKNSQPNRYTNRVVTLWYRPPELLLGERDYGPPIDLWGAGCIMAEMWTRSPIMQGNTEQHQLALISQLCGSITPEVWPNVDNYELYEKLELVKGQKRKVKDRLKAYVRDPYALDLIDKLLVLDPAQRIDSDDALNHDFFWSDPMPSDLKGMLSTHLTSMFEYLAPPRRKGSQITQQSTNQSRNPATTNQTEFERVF
Chain of Cyclin-dependent kinase 5/CDK5 activator 1 (Q00535 whole entry): as the sequence (Q00535 whole entry) above
Chain of Cyclin-dependent kinase 5/CDK5 activator 1 (Q15078 whole entry, further chain): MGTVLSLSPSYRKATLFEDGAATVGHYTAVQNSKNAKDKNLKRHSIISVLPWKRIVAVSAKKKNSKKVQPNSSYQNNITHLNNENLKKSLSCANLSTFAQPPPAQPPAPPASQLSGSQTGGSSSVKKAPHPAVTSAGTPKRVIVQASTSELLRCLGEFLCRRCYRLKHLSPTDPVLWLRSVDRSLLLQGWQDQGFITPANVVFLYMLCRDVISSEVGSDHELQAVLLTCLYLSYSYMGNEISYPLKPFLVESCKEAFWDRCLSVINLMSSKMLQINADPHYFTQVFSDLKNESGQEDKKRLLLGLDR

## CC(=O)OC[C@@H]1O[C@@H](Sc2ccc(-c3cc(=O)c4c(O)cc(O)c(C5=CCN(C)CC5)c4o3)cc2)[C@@H](OC(C)=O)[C@H](OC(C)=O)[C@@H]1OC(C)=O
SK-OV-3
  IC50: 2.87 µM

## CC(=O)N[C@H](CSc1ccc(-c2cc(=O)c3c(O)cc(O)c(C4=CCN(C)CC4)c3o2)cc1)C(=O)O
SK-OV-3
  IC50: > 10 µM

## CN1CC=C(c2c(O)cc(O)c3c(=O)cc(-c4ccc(Nc5ccccc5)cc4)oc23)CC1
SK-OV-3
  IC50: 1.2 µM

## COC(=O)[C@H](CO)NC(=O)[C@H](CSc1ccc(-c2cc(=O)c3c(O)cc(O)c(C4=CCN(C)CC4)c3o2)cc1)NC(=O)OCc1ccccc1
SK-OV-3
  IC50: 4.3 µM

## CN1CC=C(c2c(O)cc(O)c3c(=O)cc(-c4ccc(Sc5nc6ccccc6[nH]5)cc4)oc23)CC1
[1]
  Activity: 14%
MIA PaCa-2
  IC50: 852 nM
PC-3
  IC50: 742 nM
HCT-116
  IC50: 293 nM
Leishmania major [2]
  Activity: 40%
SK-OV-3
  IC50: 0.595 µM
Plasmodium falciparum [3]
  Activity: 85%
Leishmania major [4]
  Activity: 99%
[5]
  Activity: 5%
[6]
  IC50: 121 nM
[7]
  Activity: 4%
[8]
  Activity: 10%
CDK9/cyclin T1
  IC50: 8 nM
[9]
  Activity: -8%
Sus scrofa [10]
  Activity: 69%
Sus scrofa [11]
  Activity: 11%
Sus scrofa [12]
  Activity: 91%
NCI-N87
  IC50: 183 nM
[13]
  Activity: 8%
[14]
  Activity: 6%
Sus scrofa [15]
  Activity: 36%
K562
  IC50: 194 nM
CDK2/Cyclin A2
  IC50: 162 nM
[16]
  Activity: 35%
SK-BR-3
  IC50: 254 nM
[17]
  IC50: 117 nM
Plasmodium falciparum [18]
  Activity: 54%

## CC(=O)OC[C@@H]1O[C@@H](Sc2ccc(-c3cc(=O)c4c(O)cc(O)c(C5=CCN(C)CC5)c4o3)c(Cl)c2)[C@@H](OC(C)=O)C(OC(C)=O)C1OC(C)=O (single isomer, unassigned)
SK-OV-3
  IC50: 2.33 µM

## CN1CC=C(c2c(O)cc(O)c3c(=O)cc(-c4ccc(Sc5ccc6ccccc6n5)cc4)oc23)CC1
SK-OV-3
  IC50: 3.8 µM

## CN1CC=C(c2c(O)cc(O)c3c(=O)cc(-c4ccc(Sc5nc6ccccc6o5)cc4)oc23)CC1
SK-OV-3
  IC50: 2 µM

## CN1CC=C(c2c(O)cc(O)c3c(=O)cc(-c4ccc(SCCC(=O)NOC5CCCCO5)cc4)oc23)CC1 (configuration not stated)
SK-OV-3
  IC50: 6.85 µM

## CN1CC=C(c2c(O)cc(O)c3c(=O)cc(-c4ccc(Sc5nc(-c6ccccc6)c[nH]5)cc4)oc23)CC1
[1]
  Activity: 10%
MIA PaCa-2
  IC50: 448 nM
PC-3
  IC50: 243 nM
HCT-116
  IC50: 173 nM
Leishmania major [2]
  Activity: 54%
SK-OV-3
  IC50: 0.295 µM
Plasmodium falciparum [3]
  Activity: > 100%
Leishmania major [4]
  Activity: 88%
[5]
  Activity: 14%
[6]
  IC50: 195 nM
[7]
  Activity: 5%
[8]
  Activity: 0%
CDK9/cyclin T1
  IC50: 9 nM
[9]
  Activity: 6%
Sus scrofa [10]
  Activity: 43%
Sus scrofa [11]
  Activity: 11%
Sus scrofa [12]
  Activity: 78%
NCI-N87
  IC50: 4800 nM
[13]
  Activity: 2%
[14]
  Activity: 25%
Sus scrofa [15]
  Activity: 53%
K562
  IC50: 300 nM
CDK2/Cyclin A2
  IC50: 469 nM
[16]
  Activity: 33%
SK-BR-3
  IC50: 352 nM
[17]
  IC50: 356 nM
Plasmodium falciparum [18]
  Activity: > 100%

## COC(=O)[C@@H](CSc1ccc(-c2cc(=O)c3c(O)cc(O)c(C4=CCN(C)CC4)c3o2)cc1)NC(=O)OC(C)(C)C
SK-OV-3
  IC50: 7.79 µM

## CC(=O)OC[C@@H]1O[C@@H](Sc2ccc(-c3cc(=O)c4c(O)cc(O)c(C5=CCN(C)CC5)c4o3)cc2)[C@@H](OC(C)=O)[C@H](OC(C)=O)[C@H]1OC(C)=O
SK-OV-3
  IC50: > 10 µM

## CN1CC=C(c2c(O)cc(O)c3c(=O)cc(-c4ccc(Sc5ncccn5)cc4)oc23)CC1
SK-OV-3
  IC50: > 10 µM

## CN1CC=C(c2c(O)cc(O)c3c(=O)cc(-c4ccc(S[C@@H]5O[C@@H](CO)C(O)C(O)[C@@H]5O)cc4)oc23)CC1 (single isomer, unassigned)
SK-OV-3
  IC50: > 10 µM

## CN1CC=C(c2c(O)cc(O)c3c(=O)cc(-c4ccc(Sc5ccc(C(=O)O)cn5)cc4)oc23)CC1
SK-OV-3
  IC50: > 10 µM

## CN1CC[C@H](c2c(O)cc(O)c3c(=O)cc(-c4ccccc4Cl)oc23)[C@H](O)C1 [ALVOCIDIB]
[1]
  Activity: 36%
MIA PaCa-2
  IC50: 320 nM
Leishmania major [2]
  Activity: 61%
SK-OV-3
  IC50: 0.22 µM
Plasmodium falciparum [3]
  Activity: > 100%
Leishmania major [4]
  Activity: > 100%
[5]
  Activity: 11%
[7]
  Activity: 13%
[8]
  Activity: 1%
[9]
  Activity: 10%
Sus scrofa [10]
  Activity: 78%
Sus scrofa [11]
  Activity: 16%
Sus scrofa [12]
  Activity: > 100%
NCI-N87
  IC50: 111 nM
[13]
  Activity: 5%
[14]
  Activity: 50%
Sus scrofa [15]
  Activity: 70%
K562
  IC50: 125 nM
[16]
  Activity: 26%
SK-BR-3
  IC50: 75 nM
Plasmodium falciparum [18]
  Activity: 70%

## CN1CC=C(c2c(O)cc(O)c3c(=O)cc(-c4ccc(Sc5ccc(C(=O)NO)cn5)cc4)oc23)CC1
SK-OV-3
  IC50: > 10 µM

## CN1CC=C(c2c(O)cc(O)c3c(=O)cc(-c4ccc(SCCC(=O)NO)cc4)oc23)CC1
SK-OV-3
  IC50: > 10 µM

## COc1ccc2[nH]c(Sc3ccc(-c4cc(=O)c5c(O)cc(O)c(C6=CCN(C)CC6)c5o4)cc3)nc2c1
SK-OV-3
  IC50: 1.2 µM

## CN1CC=C(c2c(O)cc(O)c3c(=O)cc(-c4ccc(Sc5ncccn5)cc4Cl)oc23)CC1
SK-OV-3
  IC50: > 10 µM
